Reference: paper PMC2225614 (The Journal of General Physiology, 2001)

What was measured:
Format in all cases: biochemical, bovine/rat
[1] = system: CHM 15 (switched NH2-terminal domain through part of S1); assay: Genistein inhibition of closed chimeric channel CHM 15; details: closed channels; behaved like parent channel
In short: (§1)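 Chimeric RETα/OLFα channels were expressed in Xenopus oocytes (50 nl of 50 ng/μl RNA, 2–7 d), and the vitelline membrane was removed. Inside-out patches were bathed in symmetrical 115 mM NaCl, 5 mM EGTA, 1 mM EDTA, 5 mM HEPES, pH 7.5, held at −75 mV. Test compound was preapplied 1 min to closed channels, then saturating 2 mM cGMP; residual current normalized to Imax.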

[2] = molecular target: T1, CHM35 (RETα with Q417 substituted with a histidine) (Bos taurus, UniProt Q00194, Q417H); assay: Genistein inhibition of closed chimeric channel CHM35; details: closed channels
T1 sequence (Q00194 1-690 Q417H): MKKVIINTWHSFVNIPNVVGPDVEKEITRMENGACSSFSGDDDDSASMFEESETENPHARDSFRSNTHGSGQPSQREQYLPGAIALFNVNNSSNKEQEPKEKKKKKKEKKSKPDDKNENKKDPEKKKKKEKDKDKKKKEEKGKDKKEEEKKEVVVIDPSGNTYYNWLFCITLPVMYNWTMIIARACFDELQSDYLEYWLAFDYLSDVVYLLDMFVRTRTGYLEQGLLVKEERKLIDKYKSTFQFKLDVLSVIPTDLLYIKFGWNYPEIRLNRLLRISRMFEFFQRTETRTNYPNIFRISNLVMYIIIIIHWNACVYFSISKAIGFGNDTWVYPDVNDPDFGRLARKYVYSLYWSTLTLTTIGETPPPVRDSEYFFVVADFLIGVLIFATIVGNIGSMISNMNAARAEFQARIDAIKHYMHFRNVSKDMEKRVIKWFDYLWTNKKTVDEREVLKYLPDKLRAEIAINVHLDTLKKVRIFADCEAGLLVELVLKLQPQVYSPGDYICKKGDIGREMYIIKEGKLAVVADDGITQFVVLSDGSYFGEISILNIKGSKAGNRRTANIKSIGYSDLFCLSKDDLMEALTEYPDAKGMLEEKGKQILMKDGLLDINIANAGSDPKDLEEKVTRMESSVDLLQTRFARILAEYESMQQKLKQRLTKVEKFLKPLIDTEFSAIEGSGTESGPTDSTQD
In short: as §1

[3] = system: CHM 14 (OLFα except for mid-S1 through S4); assay: Genistein inhibition of closed chimeric channel CHM 14; details: closed channels
In short: as §1

[4] = system: CHM12 (RETα except for mid-S1 through S4); assay: Genistein inhibition of closed chimeric channel CHM12; details: closed channels
In short: as §1

[5] = system: CHM18 (OLFα with a RETα cyclic nucleotide–binding domain); assay: Genistein inhibition of closed chimeric channel CHM18; details: closed channels
In short: as §1

[6] = system: CHM16 (switched NH2-terminal domain through part of S1); assay: Genistein inhibition of closed chimeric channel CHM16; details: closed channels; behaved like parent channel
In short: as §1

[7] = system: CHM34 (converse substitution in OLFα background); assay: Genistein inhibition of closed chimeric channel CHM34; details: closed channels
[8] = molecular target: T2, CHM23 (OLFα with RETα part of pore, S6 and part of C-linker) (Rattus norvegicus, UniProt Q00195, C329S/E325K/E350S/F357A/H396Q/I327V/I356V/K348R/K390R/L353F/Q399H/T383A/V373I/V394I); assay: Genistein inhibition of closed chimeric channel CHM23
T2 sequence (Q00195 1-664 E325K/I327V/C329S/K348R/E350S/L353F/I356V/F357A/V373I/T383A/K390R/V394I/H396Q/Q399H): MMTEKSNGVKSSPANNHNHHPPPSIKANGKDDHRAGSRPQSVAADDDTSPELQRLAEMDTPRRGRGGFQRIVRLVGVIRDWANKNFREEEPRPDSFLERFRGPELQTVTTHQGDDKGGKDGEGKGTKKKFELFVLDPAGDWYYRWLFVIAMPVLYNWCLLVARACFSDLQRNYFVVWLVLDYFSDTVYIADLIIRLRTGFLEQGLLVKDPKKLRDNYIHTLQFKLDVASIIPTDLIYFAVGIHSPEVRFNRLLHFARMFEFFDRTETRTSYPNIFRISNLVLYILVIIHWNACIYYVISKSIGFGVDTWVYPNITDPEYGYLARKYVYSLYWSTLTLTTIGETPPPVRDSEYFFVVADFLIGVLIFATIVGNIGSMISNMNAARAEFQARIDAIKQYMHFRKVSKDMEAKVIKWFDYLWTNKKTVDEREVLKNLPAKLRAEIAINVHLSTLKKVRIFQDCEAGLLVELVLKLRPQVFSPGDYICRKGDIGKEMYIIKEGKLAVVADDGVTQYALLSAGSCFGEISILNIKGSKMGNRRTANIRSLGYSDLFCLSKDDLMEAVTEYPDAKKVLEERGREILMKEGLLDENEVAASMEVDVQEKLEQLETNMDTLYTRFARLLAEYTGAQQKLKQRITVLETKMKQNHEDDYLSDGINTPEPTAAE
In short: as §1

O=c1c(-c2ccc(O)cc2)coc2cc(O)cc(O)c12 [genistein]
effect of domain switch on genistein inhibition [1]: had no effect
genistein inhibition [2]: did not reduce genistein inhibition
genistein inhibition [3]: not inhibited
genistein inhibition [4]: fully inhibited
genistein inhibition [5]: no inhibition
effect of domain switch on genistein inhibition [6]: had no effect
genistein inhibition [7]: neither substitution introduced genistein inhibition
inhibition of closed channels [8]: 99%
